Source: PMC9056700 (RSC Advances, 2020)
Like-named read-outs stand apart in the source and are kept apart here. Marks after values point to notes of the source that are not given here.

How the values were obtained:
[1] = test system: P388 mouse lymphocytic leukemia cells; conditions: cited from earlier work; for ED50: taken from a previous report
[2] = VT-1H NMR quantification of the square/folded conformational equilibrium; assay type: physicochemical; conditions: CH3CN-d3, calculated from ΔG° = ΔH° − TΔS° with van't Hoff parameters
Outline: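 Peptide at about 5.0 mM in CH3CN-d3, with shifts referenced to internal […] (0.00 ppm). Protons assigned by 2D-COSY and ROESY (500 ms mixing time). ΔH° and ΔS° came from a linear van't Hoff plot of ln K versus 1/T, and ΔG° at 298 K was then calculated from these parameters.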

| Substance | cytotoxicity (in words) ([1]; P388 cells, folded reference peptide) | ED50 ([1]; P388 cells) | cytotoxicity (in words) [1] | ΔG° at 298 K (conformational free energy, square to folded form) [2] |
| --- | --- | --- | --- | --- |
| cyclo(-Ile-alloThr-D-Val-Thz-)2 (head to tail) [dASC] | no cytotoxicity | >100 ^h μg mL^−1 | no cytotoxicity | – |
| Ascidiacyclamide [Peptide 1] | – | 10.5 ^a μg mL^−1 | – | 0.523 kcal/mol |
